Measurements from ChEMBL document CHEMBL1135761, “Discovery of further pyrrolidine trans-lactams as inhibitors of human neutrophil elastase (HNE) with potential as development candidates and the crystal structure of HNE complexed with an inhibitor (GW475151)” (J Med Chem, 2002).

System: not listed separately
Assay: Pharmacokinetic parameter Tmax was reported in dog after oral administration
Type: ADME, organism-based, Canis lupus familiaris
Conditions: in vivo

Row | Compound | Tmax [min]
1 | CC(C)[C@@H]1C(=O)N(S(C)(=O)=O)[C@@H]2CCN(C(=O)c3cnc(CNC4CC4)cn3)[C@H]21.Cl | 15
2 | CC(C)[C@@H]1C(=O)N(S(C)(=O)=O)[C@@H]2CCN(C(=O)C3CN(CC(C)(C)C)C3)[C@H]21.Cl | 54

Target: T1, Cathepsin G (Homo sapiens, UniProt P08311)
T1 sequence (P08311 whole entry): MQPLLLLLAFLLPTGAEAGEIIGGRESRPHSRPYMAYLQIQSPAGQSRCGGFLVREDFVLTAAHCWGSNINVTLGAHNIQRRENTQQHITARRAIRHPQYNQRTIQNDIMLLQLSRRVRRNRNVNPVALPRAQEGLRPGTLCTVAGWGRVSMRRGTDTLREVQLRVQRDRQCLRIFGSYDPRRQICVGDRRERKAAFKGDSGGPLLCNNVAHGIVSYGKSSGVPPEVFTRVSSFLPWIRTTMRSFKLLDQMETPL
Assay: The compound was evaluated for its inhibitory activity against cathepsin G using selectivity assay
Conditions: not given

Row | Compound | IC50 [µM]
3 | CC(C)[C@@H]1C(=O)N(S(C)(=O)=O)[C@@H]2CCN(C(=O)c3cnc(CNC4CC4)cn3)[C@H]21.Cl | > 100
4 | CC(C)[C@@H]1C(=O)N(S(C)(=O)=O)[C@@H]2CCN(C(=O)C3CN(CC(C)(C)C)C3)[C@H]21.Cl | > 100

System: Rattus norvegicus
Assay: pharmacokinetic parameter area under the curve (AUC) was reported in rat after intravenous administration
Type: ADME, organism-based
Conditions: in vivo
Procedure, shortened: (§1)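 Rats were dosed with the hydrochloride salt at 2 mg/kg intravenously and orally. Plasma pharmacokinetic parameters were derived from each route, and F was taken from the oral versus intravenous exposure. Some rat data were normalized from a 2.4 to a 2 mg/kg dose.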

Row | Compound | AUC [ng·h/mL]
5 | CC(C)[C@@H]1C(=O)N(S(C)(=O)=O)[C@@H]2CCN(C(=O)c3cnc(CNC4CC4)cn3)[C@H]21.Cl | 148
6 | CC(C)[C@@H]1C(=O)N(S(C)(=O)=O)[C@@H]2CCN(C(=O)C3CN(CC(C)(C)C)C3)[C@H]21.Cl | 482

System: not listed separately
Assay: Oral bioavailability in rat
Type: ADME, organism-based
Conditions: in vivo
Procedure, shortened: as §1

Row | Compound | bioavailability [%]
7 | CC(C)[C@@H]1C(=O)N(S(C)(=O)=O)[C@@H]2CCN(C(=O)c3cnc(CNC4CC4)cn3)[C@H]21.Cl | 43
8 | CC(C)[C@@H]1C(=O)N(S(C)(=O)=O)[C@@H]2CCN(C(=O)C3CN(CC(C)(C)C)C3)[C@H]21.Cl | 45

Target: T2, Neutrophil elastase (Homo sapiens) (UniProt P08246)
T2 sequence (whole entry): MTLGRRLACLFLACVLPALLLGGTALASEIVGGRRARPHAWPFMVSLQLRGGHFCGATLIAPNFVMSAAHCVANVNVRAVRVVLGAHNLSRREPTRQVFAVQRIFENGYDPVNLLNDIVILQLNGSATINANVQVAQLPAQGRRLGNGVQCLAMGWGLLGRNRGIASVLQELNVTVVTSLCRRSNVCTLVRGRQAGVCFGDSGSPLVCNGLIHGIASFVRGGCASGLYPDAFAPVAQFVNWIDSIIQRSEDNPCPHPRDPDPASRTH
Conditions: Canis lupus familiaris; 2 mg/kg

Row | Compound | inhibition [%]
9 | CC(C)[C@@H]1C(=O)N(S(C)(=O)=O)[C@@H]2CCN(C(=O)c3cnc(CNC4CC4)cn3)[C@H]21.Cl | 92
10 | CC(C)[C@@H]1C(=O)N(S(C)(=O)=O)[C@@H]2CCN(C(=O)C3CN(CC(C)(C)C)C3)[C@H]21.Cl | 92

System: Rattus norvegicus
Assay: pharmacokinetic parameter area under the curve (AUC) was reported in rat after oral administration
Type: ADME, organism-based
Conditions: in vivo
Procedure, shortened: as §1

Row | Compound | AUC [ng·h/mL]
11 | CC(C)[C@@H]1C(=O)N(S(C)(=O)=O)[C@@H]2CCN(C(=O)c3cnc(CNC4CC4)cn3)[C@H]21.Cl | 64
12 | CC(C)[C@@H]1C(=O)N(S(C)(=O)=O)[C@@H]2CCN(C(=O)C3CN(CC(C)(C)C)C3)[C@H]21.Cl | 217

System: not listed separately
Assay: pharmacokinetic parameter volume of distribution (Vd) was reported in dog after intravenous administration
Type: ADME, organism-based, Canis lupus familiaris
Conditions: in vivo, read-out: Vd area

Row | Compound | Vd [L/kg]
13 | CC(C)[C@@H]1C(=O)N(S(C)(=O)=O)[C@@H]2CCN(C(=O)c3cnc(CNC4CC4)cn3)[C@H]21.Cl | 1.9
14 | CC(C)[C@@H]1C(=O)N(S(C)(=O)=O)[C@@H]2CCN(C(=O)C3CN(CC(C)(C)C)C3)[C@H]21.Cl | 3.5

System: not listed separately
Assay: Pharmacokinetic parameter Cmax was reported after in rat oral administration
Type: ADME, organism-based
Design: route oral
Conditions: in vivo
Procedure, shortened: as §1

Row | Compound | Cmax [ng/mL]
15 | CC(C)[C@@H]1C(=O)N(S(C)(=O)=O)[C@@H]2CCN(C(=O)c3cnc(CNC4CC4)cn3)[C@H]21.Cl | 135
16 | CC(C)[C@@H]1C(=O)N(S(C)(=O)=O)[C@@H]2CCN(C(=O)C3CN(CC(C)(C)C)C3)[C@H]21.Cl | 142

System: Canis familiaris
Assay: pharmacokinetic parameter area under the curve (AUC) was reported in dog after intravenous administration
Type: ADME, organism-based, Canis lupus familiaris
Conditions: in vivo

Row | Compound | AUC [ng·h/mL]
17 | CC(C)[C@@H]1C(=O)N(S(C)(=O)=O)[C@@H]2CCN(C(=O)c3cnc(CNC4CC4)cn3)[C@H]21.Cl | 220
18 | CC(C)[C@@H]1C(=O)N(S(C)(=O)=O)[C@@H]2CCN(C(=O)C3CN(CC(C)(C)C)C3)[C@H]21.Cl | 488

Target: T2, Neutrophil elastase (Homo sapiens)
Conditions: not given

Row | Compound | k on [M⁻¹ s⁻¹]
19 | CC(C)[C@@H]1C(=O)N(S(C)(=O)=O)[C@@H]2CCN(C(=O)c3cnc(CNC4CC4)cn3)[C@H]21.Cl | 252000
20 | CC(C)[C@@H]1C(=O)N(S(C)(=O)=O)[C@@H]2CCN(C(=O)C3CN(CC(C)(C)C)C3)[C@H]21.Cl | 6310

Target: Serine protease 1 (Homo sapiens, UniProt P07477)
Assay: The compound was evaluated for its inhibitory activity against trypsin using selectivity assay
Conditions: not given

Serine protease 1, sequence (P07477 whole entry): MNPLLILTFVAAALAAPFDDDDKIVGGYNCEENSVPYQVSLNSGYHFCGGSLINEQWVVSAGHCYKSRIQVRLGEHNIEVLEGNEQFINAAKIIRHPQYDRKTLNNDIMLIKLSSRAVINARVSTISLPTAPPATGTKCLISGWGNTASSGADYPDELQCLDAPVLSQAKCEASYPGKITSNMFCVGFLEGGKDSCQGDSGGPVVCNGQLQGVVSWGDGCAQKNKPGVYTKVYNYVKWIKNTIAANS

Row | Compound | IC50 [µM]
21 | CC(C)[C@@H]1C(=O)N(S(C)(=O)=O)[C@@H]2CCN(C(=O)c3cnc(CNC4CC4)cn3)[C@H]21.Cl | > 100
22 | CC(C)[C@@H]1C(=O)N(S(C)(=O)=O)[C@@H]2CCN(C(=O)C3CN(CC(C)(C)C)C3)[C@H]21.Cl | > 100

System: Canis familiaris
Assay: pharmacokinetic parameter area under the curve (AUC) was reported in dog after oral administration
Type: ADME, organism-based, Canis lupus familiaris
Conditions: in vivo

Row | Compound | AUC [ng·h/mL]
23 | CC(C)[C@@H]1C(=O)N(S(C)(=O)=O)[C@@H]2CCN(C(=O)c3cnc(CNC4CC4)cn3)[C@H]21.Cl | 147
24 | CC(C)[C@@H]1C(=O)N(S(C)(=O)=O)[C@@H]2CCN(C(=O)C3CN(CC(C)(C)C)C3)[C@H]21.Cl | 417

System: not listed separately
Assay: Pharmacokinetic parameter Tmax was reported in rat after intravenous administration
Type: ADME, organism-based
Conditions: in vivo
Procedure, shortened: as §1

Row | Compound | Tmax [min]
25 | CC(C)[C@@H]1C(=O)N(S(C)(=O)=O)[C@@H]2CCN(C(=O)c3cnc(CNC4CC4)cn3)[C@H]21.Cl | 1.8
26 | CC(C)[C@@H]1C(=O)N(S(C)(=O)=O)[C@@H]2CCN(C(=O)C3CN(CC(C)(C)C)C3)[C@H]21.Cl | 1.8

Target: Chymotrypsinogen A (Bos taurus, UniProt P00766)
Assay: The compound was evaluated for its inhibitory activity against Chymotrypsinogen using selectivity assay
Conditions: not given
Procedure, shortened: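 Selectivity counter-screen against chymotrypsin, run essentially per an earlier published protocol; inhibitor preincubated with enzyme for 15 min before activity read-out.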

Row | Compound | IC50 [µM]
27 | CC(C)[C@@H]1C(=O)N(S(C)(=O)=O)[C@@H]2CCN(C(=O)c3cnc(CNC4CC4)cn3)[C@H]21.Cl | 0.54
28 | CC(C)[C@@H]1C(=O)N(S(C)(=O)=O)[C@@H]2CCN(C(=O)C3CN(CC(C)(C)C)C3)[C@H]21.Cl | 31

Target: T2, Neutrophil elastase (Homo sapiens)
Conditions: Canis lupus familiaris; Blood; 2 mg/kg

Row | Compound | inhibition [%]
29 | CC(C)[C@@H]1C(=O)N(S(C)(=O)=O)[C@@H]2CCN(C(=O)c3cnc(CNC4CC4)cn3)[C@H]21.Cl | 99
30 | CC(C)[C@@H]1C(=O)N(S(C)(=O)=O)[C@@H]2CCN(C(=O)C3CN(CC(C)(C)C)C3)[C@H]21.Cl | 99

System: not listed separately
Assay: Pharmacokinetic parameter Cmax was reported after in dog oral administration
Type: ADME, organism-based, Canis lupus familiaris
Design: route oral
Conditions: in vivo

Row | Compound | Cmax [ng/mL]
31 | CC(C)[C@@H]1C(=O)N(S(C)(=O)=O)[C@@H]2CCN(C(=O)c3cnc(CNC4CC4)cn3)[C@H]21.Cl | 205
32 | CC(C)[C@@H]1C(=O)N(S(C)(=O)=O)[C@@H]2CCN(C(=O)C3CN(CC(C)(C)C)C3)[C@H]21.Cl | 130

System: not listed separately
Assay: Pharmacokinetic parameter Tmax was reported in rat after oral administration
Type: ADME, organism-based
Conditions: in vivo
Procedure, shortened: as §1

Row | Compound | Tmax [min]
33 | CC(C)[C@@H]1C(=O)N(S(C)(=O)=O)[C@@H]2CCN(C(=O)c3cnc(CNC4CC4)cn3)[C@H]21.Cl | 15
34 | CC(C)[C@@H]1C(=O)N(S(C)(=O)=O)[C@@H]2CCN(C(=O)C3CN(CC(C)(C)C)C3)[C@H]21.Cl | 45

System: not listed separately
Assay: half life was reported in rat after oral administration
Type: ADME, organism-based
Conditions: in vivo
Procedure, shortened: as §1

Row | Compound | half-life [min]
35 | CC(C)[C@@H]1C(=O)N(S(C)(=O)=O)[C@@H]2CCN(C(=O)c3cnc(CNC4CC4)cn3)[C@H]21.Cl | 24
36 | CC(C)[C@@H]1C(=O)N(S(C)(=O)=O)[C@@H]2CCN(C(=O)C3CN(CC(C)(C)C)C3)[C@H]21.Cl | 72

System: not listed separately
Assay: Oral bioavailability in dog
Type: ADME, organism-based, Canis lupus familiaris
Conditions: in vivo

Row | Compound | bioavailability [%]
37 | CC(C)[C@@H]1C(=O)N(S(C)(=O)=O)[C@@H]2CCN(C(=O)c3cnc(CNC4CC4)cn3)[C@H]21.Cl | 120
38 | CC(C)[C@@H]1C(=O)N(S(C)(=O)=O)[C@@H]2CCN(C(=O)C3CN(CC(C)(C)C)C3)[C@H]21.Cl | 90

System: not listed separately
Assay: half life was reported in rat after intravenous administration
Type: ADME, organism-based
Conditions: in vivo
Procedure, shortened: as §1

Row | Compound | half-life [min]
39 | CC(C)[C@@H]1C(=O)N(S(C)(=O)=O)[C@@H]2CCN(C(=O)c3cnc(CNC4CC4)cn3)[C@H]21.Cl | 18
40 | CC(C)[C@@H]1C(=O)N(S(C)(=O)=O)[C@@H]2CCN(C(=O)C3CN(CC(C)(C)C)C3)[C@H]21.Cl | 48

System: not listed separately
Assay: pharmacokinetic parameter volume of distribution (Vd) was reported in rat after intravenous administration
Type: ADME, organism-based
Conditions: in vivo, read-out: Vd area
Procedure, shortened: as §1

Row | Compound | Vd [L/kg]
41 | CC(C)[C@@H]1C(=O)N(S(C)(=O)=O)[C@@H]2CCN(C(=O)c3cnc(CNC4CC4)cn3)[C@H]21.Cl | 5
42 | CC(C)[C@@H]1C(=O)N(S(C)(=O)=O)[C@@H]2CCN(C(=O)C3CN(CC(C)(C)C)C3)[C@H]21.Cl | 4.9

System: not listed separately
Assay: half life was reported in dog after oral administration
Type: ADME, organism-based, Canis lupus familiaris
Conditions: in vivo

Row | Compound | half-life [min]
43 | CC(C)[C@@H]1C(=O)N(S(C)(=O)=O)[C@@H]2CCN(C(=O)c3cnc(CNC4CC4)cn3)[C@H]21.Cl | 24
44 | CC(C)[C@@H]1C(=O)N(S(C)(=O)=O)[C@@H]2CCN(C(=O)C3CN(CC(C)(C)C)C3)[C@H]21.Cl | 126

System: not listed separately
Assay: half life was reported in dog after intravenous administration
Type: ADME, organism-based, Canis lupus familiaris
Conditions: in vivo

Row | Compound | half-life [min]
45 | CC(C)[C@@H]1C(=O)N(S(C)(=O)=O)[C@@H]2CCN(C(=O)c3cnc(CNC4CC4)cn3)[C@H]21.Cl | 24
46 | CC(C)[C@@H]1C(=O)N(S(C)(=O)=O)[C@@H]2CCN(C(=O)C3CN(CC(C)(C)C)C3)[C@H]21.Cl | 108
